Measurements as given in publication PMC12502093 (RSC Advances, 2025).
≈ marks a conversion by molar mass, not a printed value.

Columns and labels:
MCF7 cells = assay: Neutral red uptake cytotoxicity assay, MCF7; type: cell-based, human; details: for IC50: Homo sapiens, MCF7, 48 h, read-out: IC50 (μM) MCF7; for (SI) MCF7, selectivity index: SI = IC50 MDCK cell/IC50 MCF7 cell
How it was run: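 Neutral red uptake. Log-phase cells were grown in DMEM with 10% FBS at 37 °C, 5% CO2, at 10^4 cells/well. They were exposed 48 h to 12.5, 25, 50 and 100 μM test compound (DMSO final <0.2%), then given neutral red medium for 2 h and washed with DPBS. Dye was extracted with 1% acetic acid/50% ethanol and read at 450/630 nm. IC50 came from log concentration versus intensity, three runs averaged. SI = MDCK IC50 / MCF7 IC50.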

IL6 = assay: qRT-PCR gene expression in MCF7 cells: IL6; type: cell-based, human; details: compound at IC50, 48 h, relative to β-Actin, vs control
How it was run: (§1)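 MCF7 cells (3 × 10^4 per well) were treated 48 h with test compound. Total RNA was column-extracted and reverse-transcribed to first-strand cDNA. SYBR Green qPCR ran 95 °C 10 min, then 40 cycles of 95 °C 15 s, 60 °C 30 s, 72 °C 30 s. Expression was normalised to β-Actin by 2−ΔΔCT relative to untreated control. Data are mean ± SEM; Student's t-test, P < 0.05.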

JAK2 = assay: qRT-PCR gene expression in MCF7 cells: JAK2; type: cell-based, human; details: compound at IC50, 48 h, relative to β-Actin, vs control
How it was run: as §1

STAT3 [1] = assay: qRT-PCR gene expression in MCF7 cells: STAT3; type: cell-based, human; details: compound at IC50, 48 h, relative to β-Actin, vs control
How it was run: as §1

BCL2 = assay: qRT-PCR gene expression in MCF7 cells: BCL2; type: cell-based, human; details: compound at IC50, 48 h, relative to β-Actin, vs control
How it was run: as §1

BAX = assay: qRT-PCR gene expression in MCF7 cells: BAX; type: cell-based, human; details: compound at IC50, 48 h, relative to β-Actin, vs control
How it was run: as §1

Cyclin D1 = assay: qRT-PCR gene expression in MCF7 cells: Cyclin D1; type: cell-based, human; details: compound at IC50, 48 h, relative to β-Actin, vs control
How it was run: as §1

c-MYC = assay: qRT-PCR gene expression in MCF7 cells: c-MYC; type: cell-based, human; details: compound at IC50, 48 h, relative to β-Actin, vs control
How it was run: as §1

S. aureus ATCC 25923 = assay: Agar well diffusion test; type: cell-based; details: AWDT; for Zone of inhibition, inhibition scale: S. aureus ATCC 25923; for Zone of inhibition: S. aureus ATCC 25923, average of triplicate
How it was run: (§2)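 Agar well diffusion. Test compounds were placed in wells on agar inoculated with the reference strain or isolate. After incubation, inhibition zone diameters were measured in mm with a caliper. Runs were in triplicate and the zone averaged. Scale: 0 = no inhibition; 0–6 mm (−); 7–11 mm (+); 12–14 mm (++); 15–17 mm (+++).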

E. coli O157 ATCC 700728 [2] = assay: Agar well diffusion test; type: cell-based; details: AWDT; for Zone of inhibition, inhibition scale: E. coli O157 ATCC 700728; for Zone of inhibition: E. coli O157 ATCC 700728, average of triplicate
How it was run: as §2

C. albicans ATCC 10231 [3] = assay: Agar well diffusion test; type: cell-based; details: AWDT; for Zone of inhibition, inhibition scale: C. albicans ATCC 10231; for Zone of inhibition: C. albicans ATCC 10231, average of triplicate
A. flavus isolate = assay: Agar well diffusion test; type: cell-based; details: AWDT; for Zone of inhibition: average of triplicate
How it was run: as §2

C. albicans ATCC 10231 [4] = assay: Minimum inhibitory concentration, C. albicans; type: cell-based; details: Candida albicans, ATCC10231, read-out: MIC (mg mL^−1)
How it was run: (§3)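 MIC was determined by a previously reported method for compounds selected from the well-diffusion screen and is expressed in mg mL−1. […] For C. albicans, 100 μL of negative cells went onto potato dextrose agar at 25 °C/72 h.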

STAT3 [5] = molecular target: STAT3 (Homo sapiens, UniProt P40763); assay: STAT3 tyrosine phosphorylation inhibition; type: biochemical; details: for IC50: STAT3 phosphorylation IC50 (μM) (mean ± SD), ELISA, eight dilutions 100-0.03 μM
E. coli O157 ATCC 700728 [6] = assay: Minimum inhibitory concentration, E. coli; type: cell-based; details: Escherichia coli, ATCC700728, read-out: MIC (mg mL^−1)
How it was run: as §3

E. coli DNA gyrase [7] = molecular target: T1, E. coli DNA gyrase (Escherichia coli, UniProt P0AES6); assay: E. coli DNA gyrase supercoiling assay; type: biochemical
How it was run: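 Commercial kit assay of E. coli DNA gyrase supercoiling. Relaxed plasmid DNA is the substrate, and relaxed and supercoiled forms are separated by agarose gel electrophoresis. Test compounds were dissolved in DMSO and added at different concentrations to derive IC50.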

E. coli DNA gyrase [8] = molecular target: T1, E. coli DNA gyrase; assay: E. coli DNA gyrase ATPase assay; type: biochemical
E. coli topoisomerase IV [9] = molecular target: T2, E. coli topoisomerase IV (Escherichia coli, UniProt P20083); assay: E. coli topoisomerase IV cleavage assay; type: biochemical
E. coli topoisomerase IV [10] = molecular target: T2, E. coli topoisomerase IV; assay: E. coli topoisomerase IV ATPase assay; type: biochemical

T2 sequence (P20083 whole entry): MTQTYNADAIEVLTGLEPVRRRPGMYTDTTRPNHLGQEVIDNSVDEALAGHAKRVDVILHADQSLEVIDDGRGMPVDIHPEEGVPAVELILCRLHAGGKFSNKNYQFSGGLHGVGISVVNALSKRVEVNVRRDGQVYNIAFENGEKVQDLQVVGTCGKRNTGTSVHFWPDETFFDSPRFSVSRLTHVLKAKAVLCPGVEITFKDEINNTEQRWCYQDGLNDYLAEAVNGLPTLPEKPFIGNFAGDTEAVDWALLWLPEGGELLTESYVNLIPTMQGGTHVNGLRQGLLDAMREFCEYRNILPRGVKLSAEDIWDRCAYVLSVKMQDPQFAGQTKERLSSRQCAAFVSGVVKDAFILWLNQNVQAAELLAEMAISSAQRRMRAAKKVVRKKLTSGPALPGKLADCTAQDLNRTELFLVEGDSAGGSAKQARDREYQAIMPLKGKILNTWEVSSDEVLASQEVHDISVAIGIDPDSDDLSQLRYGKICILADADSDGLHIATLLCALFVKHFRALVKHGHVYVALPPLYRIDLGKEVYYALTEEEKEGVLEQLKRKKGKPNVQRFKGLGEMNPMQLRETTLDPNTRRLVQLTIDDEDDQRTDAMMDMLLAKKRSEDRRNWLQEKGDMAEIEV
T2 sequence (P0AFI2 whole entry partner): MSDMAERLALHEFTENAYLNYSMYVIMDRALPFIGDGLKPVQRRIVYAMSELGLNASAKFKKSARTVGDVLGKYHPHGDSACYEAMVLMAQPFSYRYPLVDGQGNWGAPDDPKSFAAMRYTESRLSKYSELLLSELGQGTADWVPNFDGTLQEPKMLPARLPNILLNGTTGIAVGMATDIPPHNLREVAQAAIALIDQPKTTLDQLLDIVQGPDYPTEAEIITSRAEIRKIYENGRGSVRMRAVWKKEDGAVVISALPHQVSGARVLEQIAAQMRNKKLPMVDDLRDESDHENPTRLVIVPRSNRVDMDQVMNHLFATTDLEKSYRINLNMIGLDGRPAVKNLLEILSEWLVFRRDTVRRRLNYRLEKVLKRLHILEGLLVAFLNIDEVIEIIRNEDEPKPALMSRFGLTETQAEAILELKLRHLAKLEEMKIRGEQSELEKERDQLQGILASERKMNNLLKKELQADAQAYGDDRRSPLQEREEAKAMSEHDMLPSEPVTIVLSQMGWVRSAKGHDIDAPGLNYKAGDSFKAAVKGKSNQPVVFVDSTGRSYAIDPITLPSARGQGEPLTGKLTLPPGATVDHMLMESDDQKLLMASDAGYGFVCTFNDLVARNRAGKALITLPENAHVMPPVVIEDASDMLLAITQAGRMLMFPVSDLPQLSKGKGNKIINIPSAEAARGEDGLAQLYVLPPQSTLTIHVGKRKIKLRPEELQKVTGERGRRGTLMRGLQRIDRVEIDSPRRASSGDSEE
Chain of STAT3 (Homo sapiens, UniProt P40763) (P40763 whole entry): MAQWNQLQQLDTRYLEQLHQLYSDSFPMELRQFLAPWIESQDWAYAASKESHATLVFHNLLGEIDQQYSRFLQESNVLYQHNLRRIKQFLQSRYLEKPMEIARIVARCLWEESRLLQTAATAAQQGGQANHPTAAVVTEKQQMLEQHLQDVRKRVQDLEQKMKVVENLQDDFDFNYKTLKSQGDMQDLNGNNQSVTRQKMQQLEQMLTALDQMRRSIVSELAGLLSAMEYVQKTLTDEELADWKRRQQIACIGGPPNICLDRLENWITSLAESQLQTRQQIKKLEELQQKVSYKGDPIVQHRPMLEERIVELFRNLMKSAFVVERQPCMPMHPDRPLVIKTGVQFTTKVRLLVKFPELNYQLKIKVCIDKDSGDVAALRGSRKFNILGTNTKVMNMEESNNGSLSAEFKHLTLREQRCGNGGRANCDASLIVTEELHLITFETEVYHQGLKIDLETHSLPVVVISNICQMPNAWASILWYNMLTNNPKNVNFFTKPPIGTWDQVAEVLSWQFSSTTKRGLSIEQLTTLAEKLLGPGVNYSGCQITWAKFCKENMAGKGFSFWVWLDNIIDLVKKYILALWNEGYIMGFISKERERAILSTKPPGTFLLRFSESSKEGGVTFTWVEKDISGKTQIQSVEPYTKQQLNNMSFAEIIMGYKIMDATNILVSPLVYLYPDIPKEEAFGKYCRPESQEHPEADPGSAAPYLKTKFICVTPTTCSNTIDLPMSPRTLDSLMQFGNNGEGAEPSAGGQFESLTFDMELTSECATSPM

Row | SMILES | IC50 (MCF7 cells) [µM] | (SI) MCF7, selectivity index (MCF7 cells) | IL6 gene expression level (IL6) | JAK2 gene expression level (JAK2) | STAT3 gene expression level (STAT3 [1]) | BCL2 gene expression level (BCL2) | c-MYC gene expression level (c-MYC) | Zone of inhibition, inhibition scale (S. aureus ATCC 25923) | Zone of inhibition (S. aureus ATCC 25923) [mm] | Zone of inhibition (E. coli O157 ATCC 700728 [2]) [mm] | Zone of inhibition, inhibition scale (C. albicans ATCC 10231 [3]) | Zone of inhibition (C. albicans ATCC 10231 [3]) [mm] | Zone of inhibition, inhibition scale (A. flavus isolate) | Zone of inhibition (A. flavus isolate) [mm] | MIC (C. albicans ATCC 10231 [4]) [µg/mL] | other results
1 | COc1cccc2c1C(=O)c1c(O)c3c(c(O)c1C2=O)C[C@@](O)(C(=O)CO)C[C@@H]3O[C@H]1C[C@H](N)[C@H](O)[C@H](C)O1 [Doxorubicin, reference compound] | 22.8 | 3.07 | significantly decreasing | significantly decreasing | significantly decreasing | significantly decreasing | significantly decreasing |  |  |  |  |  |  |  |  | BAX gene expression level (BAX): significantly raised; Cyclin D1 gene expression level (Cyclin D1): significantly decreasing
2 | CC(=O)c1ccc2cc(S(=O)(=O)Nc3ccccc3Cl)ccc2c1 [Compound 5c, 6-Acetyl-N-(2-chlorophenyl)naphthalene-2-sulfonamide] |  |  |  |  |  |  |  | − (0–6 mm (−)) | 0 | 12 | +++ (15–17 mm (+++)) | 16 | − (0–6 mm (−)) | 0 | 20000 (≈ 55.6 mM) | Zone of inhibition, inhibition scale (E. coli O157 ATCC 700728 [2]): ++ (12–14 mm (++))
3 | CC(=O)c1ccc2cc(S(=O)(=O)NCc3ccccc3)ccc2c1 [Compound 5h, 6-Acetyl-N-benzylnaphthalene-2-sulfonamide] |  |  |  |  |  |  |  | ++ (12–14 mm (++)) | 14 | 10 | + (7–11 mm (+)) | 7 | + (7–11 mm (+)) | 10 |  | 
4 | CC(=O)c1ccc2cc(S(=O)(=O)Nc3ccccc3)ccc2c1 [Compound 5a, 6-Acetyl-N-phenylnaphthalene-2-sulfonamide] | 42.1 | 2.15 | significantly decreased | significantly decreased | significantly decreased | significantly decreased | significantly decreased | − (0–6 mm (−)) | 0 |  | ++ (12–14 mm (++)) | 12 | − (0–6 mm (−)) | 0 |  | IC50 (STAT3 [5]): 7.87 ± 0.74 µM
5 | CC(=O)c1ccc2cc(S(=O)(=O)Nc3ccc(F)cc3)ccc2c1 [Compound 5b, 6-Acetyl-N-(4-fluorophenyl)naphthalene-2-sulfonamide] | 40.1 | 2.33 | significant decrease | significant decrease | significant decrease | significant decrease | significant decrease | − (0–6 mm (−)) | 0 | 15 | +++ (15–17 mm (+++)) | 15 | − (0–6 mm (−)) | 0 | 10000 (≈ 29.1 mM) | BAX gene expression level (BAX): significant increase; Cyclin D1 gene expression level (Cyclin D1): significant decrease; MIC (E. coli O157 ATCC 700728 [6]): 10000 µg/mL (≈ 29.1 mM); IC50 (STAT3 [5]): 3.59 ± 0.7 µM; Potency as STAT3 inhibitor relative to lead compound I (STAT3 [5]; higher potency than compound I): approximately 2 fold; IC50 (E. coli DNA gyrase [7]): 20.6 µM; IC50 (E. coli DNA gyrase [8]): 3.58 µM; IC50 (E. coli topoisomerase IV [9]): 15.4 µM; Potency relative to norfloxacin, topoisomerase IV cleavage assay (E. coli topoisomerase IV [9]; E. coli, more potent than norfloxacin): 1.5 fold; IC50 (E. coli topoisomerase IV [10]): 3.49 µM
6 | CC(=O)c1ccc2cc(S(=O)(=O)Nc3ccccc3C)ccc2c1 [Compound 5f, 6-Acetyl-N-(o-tolyl)naphthalene-2-sulfonamide] |  |  |  |  |  |  |  | − (0–6 mm (−)) | 0 | 11 | + (7–11 mm (+)) | 12 | − (0–6 mm (−)) | 0 |  | 
7 | CC(=O)c1ccc2cc(S(=O)(=O)Nc3cccc(Cl)c3)ccc2c1 [Compound 5d, 6-Acetyl-N-(3-chlorophenyl)naphthalene-2-sulfonamide] |  |  |  |  |  |  |  | − (0–6 mm (−)) | 0 | 10 | + (7–11 mm (+)) | 15 | − (0–6 mm (−)) | 0 | 10000 (≈ 27.8 mM) | 
8 | COc1ccc(NS(=O)(=O)c2ccc3cc(C(C)=O)ccc3c2)cc1 [Compound 5g, 6-Acetyl-N-(4-methoxyphenyl)naphthalene-2-sulfonamide] |  |  |  |  |  |  |  | − (0–6 mm (−)) | 0 | 12 | + (7–11 mm (+)) | 10 | − (0–6 mm (−)) | 0 |  | Zone of inhibition, inhibition scale (E. coli O157 ATCC 700728 [2]): ++ (12–14 mm (++))
9 | CC(=O)c1ccc2cc(S(=O)(=O)Nc3ccccn3)ccc2c1 [Compound 5i, 6-Acetyl-N-(pyridin-2-yl)naphthalene-2-sulfonamide] | 41.6 | 2.13 | significant decrease | significant decrease | significant decrease | significant decrease | significant decrease | − (0–6 mm (−)) | 0 | 11 | + (7–11 mm (+)) | 14 | − (0–6 mm (−)) | 0 | 40000 (≈ 123 mM) | BAX gene expression level (BAX): significant increase; Cyclin D1 gene expression level (Cyclin D1): significant decrease; IC50 (STAT3 [5]): 8.58 ± 0.9 µM
10 | CC(=O)c1ccc2cc(S(=O)(=O)Nc3cccnc3)ccc2c1 [Compound 5j, 6-Acetyl-N-(pyridin-3-yl)naphthalene-2-sulfonamide] |  |  |  |  |  |  |  | − (0–6 mm (−)) | 0 | 16 | +++ (15–17 mm (+++)) | 16 | + (7–11 mm (+)) | 7 | 10000 (≈ 30.6 mM) | MIC (E. coli O157 ATCC 700728 [6]): 20000 µg/mL (≈ 61.3 mM)
11 | CCn1cc(C(=O)O)c(=O)c2cc(F)c(N3CCNCC3)cc21 [Nor, norfloxacin, reference compound] |  |  |  |  |  |  |  |  |  |  |  |  |  |  |  | IC50 (E. coli DNA gyrase [7]): 11.1 µM; IC50 (E. coli topoisomerase IV [9]): 25.8 µM
